Reference: ChEMBL document CHEMBL3244080, “Structure-activity correlations for a series of antiallergy agents. Oxanilic, quinaldic, and benzopyran-2-carboxylic acids” (1978)

Tested on: Rattus norvegicus
Assay: Antiallergic activity in iv dosed Sprague-Dawley rat assessed as inhibition of egg albumin-induced passive cutaneous anaphylaxis
Assay type: functional
Settings: for ED50: Rattus norvegicus, Sprague-Dawley, iv
Summary of the method: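 Rat passive cutaneous anaphylaxis; drug given iv as its tris(hydroxymethyl)aminomethane (THAM) salt solution at the moment of antigen challenge. Percent inhibition of the PCA reaction measured at three or more trial doses; ED50 = dose giving 50% inhibition of the anaphylactic reaction.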

Row | Structure (SMILES) | Activity_index | ED50
1 | Nc1ccc2nc(C(=O)O)cc(O)c2c1 | 9.9 | 48.3 µmol/kg
2 | COc1ccc2nc(C(=O)O)cc(O)c2c1 | 9.4 | 82.2 µmol/kg
3 | O=C(O)C(=O)Nc1ccccc1 | 8.3 | 245 µmol/kg
4 | N#Cc1ccc(NC(=O)C(=O)O)cc1 | 10.1 | 40.5 µmol/kg
5 | N#Cc1ccccc1NC(=O)C(=O)O | 11.5 | 10.1 µmol/kg
6 | N#Cc1cccc(NC(=O)C(=O)O)c1 | 12.6 | 3.38 µmol/kg
7 | N#Cc1cc(NC(=O)C(=O)O)ccc1Cl | 13.1 | 2.06 µmol/kg
8 | N#Cc1ccc(Cl)c(NC(=O)C(=O)O)c1 | 13.3 | 1.74 µmol/kg
9 | N#Cc1cc(C#N)cc(NC(=O)C(=O)O)c1 | 14 | 0.84 µmol/kg
10 | Nc1ccc2oc(C(=O)O)cc(=O)c2c1 | 10 | 43.5 µmol/kg
11 | O=C(O)c1cc(=O)c2cc([N+](=O)[O-])ccc2o1 | 11.9 | 6.48 µmol/kg
12 | O=C(O)c1cc(=O)c2c(OCC(O)COc3cccc4oc(C(=O)O)cc(=O)c34)cccc2o1 [CROMOLYN SODIUM] | – | 6.1 µmol/kg
13 | O=C(O)c1cc(=O)c2ccccc2[nH]1 [TRANSTORINE] | 10.1 | 42.4 µmol/kg
14 | O=C(O)c1cc(O)c2cccc(O)c2n1 [XANTHURENATE] | 9.1 | 114 µmol/kg
